Data published in article PMC2847389 (ACS nano, 2010).

Assay: Circulation retention / AuNP probe clearance in vivo
Parameters: species or system athymic nude mice
Settings: i.v., within the first hour, normalised to 1 min post-injection, n = 5
Outline: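 Male Nu/nu mice, 6-8 weeks old, anaesthetised with Avertin (240 mg/kg i.p.). Dosed i.v. by tail vein with 1 mg probe in 100 μl water, or the equivalent dye-labeled peptide in sterile water. Serum was taken at each time point after euthanasia. 100 μl serum was incubated with DTT (~286 mM final) for 16 h at RT. Q670 read at 644/670 nm. Mean ± s.d., n = 5.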

Q670 (or BHQ2)-(His-Ser-Ser-Lys-Leu-Gln)-Cys [uncomplexed peptide]
% of initial administered amount removed from serum: more than 90%
